Assay outcomes: PubChem BioAssay, The Scripps Research Institute Molecular Screening Center
Hits are enriched below; roughly 1.8% of the tested compounds scored in any of these assays.
CHRM5 PAM: potentiates acetylcholine response at human M5 receptor; P08912; 360,000 tested, 0.3% active; activation, % at 3 µM; CHO-K1 hM5, Fluo-8 calcium, ACh EC20 PAM; 0% = ACh EC20, 100% = ACh EC100;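 active = activation above the run cutoff, the mean activation of all test compounds plus 3 SD, cut at about 18% in these data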
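Test system: CHO-K1 hM5 cells / Doses: single-point, 3 µM nominal / Times: Post-acetylcholine fluorescence recording 140 s / Technique: Fluo-8 calcium fluorescence / Measure: Max/basal fluorescence ratio as % of EC20–EC100 ACh window / Benchmarks: low control EC20 acetylcholine (0%), high control EC100 acetylcholine (100%) / Replicates: one well per compound, no replicates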
M5 antag: blocks acetylcholine activation of human M5 receptor. CHO-hM5 cells, Fluo-8 calcium fluorescence, ACh EC80. inhibition, % at 3 µM. 360,000 tested, 0.59% active. AID 624040;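 active = inhibition above a per-plate cutoff, the mean of that plate's test compounds plus 3 SD, cut at about 27% in these data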
M4 antag: CHRM4 antagonism in calcium assay | CHO-hM4 cells, ACh EC80, Fluo-8 calcium fluorescence | inhibition, % at 3 µM | 360,000 tested, 0.73% active | AID 624125;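 active = inhibition above its plate's cutoff, the mean inhibition of sample wells plus 3 SD, cut at about 27% in these data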
Target sequence (P08173 whole entry, looked up): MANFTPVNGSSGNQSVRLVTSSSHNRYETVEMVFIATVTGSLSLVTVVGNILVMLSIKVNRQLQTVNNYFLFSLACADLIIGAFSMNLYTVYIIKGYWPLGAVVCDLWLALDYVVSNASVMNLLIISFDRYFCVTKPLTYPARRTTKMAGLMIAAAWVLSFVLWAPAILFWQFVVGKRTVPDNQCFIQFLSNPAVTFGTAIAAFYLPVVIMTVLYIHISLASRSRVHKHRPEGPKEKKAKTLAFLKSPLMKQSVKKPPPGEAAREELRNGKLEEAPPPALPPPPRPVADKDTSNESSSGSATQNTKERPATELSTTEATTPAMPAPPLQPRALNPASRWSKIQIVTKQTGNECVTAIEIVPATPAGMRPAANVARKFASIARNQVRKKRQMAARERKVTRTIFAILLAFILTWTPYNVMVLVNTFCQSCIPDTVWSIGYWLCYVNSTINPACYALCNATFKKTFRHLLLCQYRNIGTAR
CHRM4 agonist: agonists of human muscarinic M4 receptor (CHRM4); CHO-K1 hM4/Gqi5, Fluo-8 calcium fluorescence; vehicle 0%, full acetylcholine response 100%; 360,000 tested, 0.14% active; P08173; activation, % at 3 µM;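 active = activation above the run mean over all test wells plus 3 SD, cut at about 32% in these data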;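 note: peak over basal fluorescence ratio per well then scaled between controls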
M4 PAM: potentiates acetylcholine response at human M4 receptor; P08173; CHO-K1 hM4/Gqi5, Fluo-8 calcium fluorescence, ACh EC20; 0% = ACh EC20, 100% = maximal ACh; activation, % at 3 µM; 360,000 tested, 0.4% active; AID 624126;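 active = activation above its plate's cutoff, the mean activation of sample wells plus 3 SD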
M5 ag: agonists of human muscarinic M5 receptor (CHRM5) | P08912 | 360,000 tested, 0.19% active | CHO-K1 hM5 cells, Fluo-8 calcium fluorescence; 0% DMSO wells, 100% maximal acetylcholine response | activation, % at 3 µM;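 active = activation above the run's mean over test compounds plus 3 SD, cut at about 23% in these data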;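 note: signal is peak over basal fluorescence ratio across the kinetic read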
Large screens that a line does not name were inactive.

CC(OC(=O)Cc1ccc(Br)cc1)C(=O)NC1CCCCC1C (stereo not given)	none
CC(C)c1c(C(=O)N/N=C/C2CC=CCC2)nnn1-c1nonc1N (stereo not given)	none
Cc1cccc(NC(=O)CNC(=O)[C@H]2O[C@@H](n3ccc(=O)[nH]c3=O)[C@H](O)[C@@H]2O)c1C	none
COc1ccc(C(=O)C2CCCN(C(=O)c3cccc(N4CCCC4=O)c3)C2)cc1OC (stereo not given)	none
CCN(CC)S(=O)(=O)c1ccc(C(=O)NCc2ccc3c(c2)cc(C)n3C)cc1	M4 antag 55.1
O=C(NCCN1CCC(n2c(=O)[nH]c3ccccc32)CC1)C(c1ccccc1)c1ccccc1	M5 antag 37
COc1ccc(-c2csc(NC(=O)c3ccccc3NS(=O)(=O)c3ccc(F)c(F)c3)n2)cc1	M5 antag 42
CCOC(=O)Cc1csc(NC(=O)COc2ccc(N(C)S(=O)(=O)c3ccc(C)cc3)cc2)n1	none
Cc1ccc(NC(=O)C2CCN(c3ncnc4sc(C)c(C)c34)CC2)cc1S(=O)(=O)N(C)C	none
COc1ccc(-c2ccc(C(=O)NCc3ccc(F)c(F)c3)c3occc23)c(C)c1	none
COc1ccccc1C(=O)CSc1ccccn1	M5 antag 27
COc1cccc(NC(=O)c2ccccc2Oc2ccccc2)c1	none
CN1CCN([C@H]2CS(=O)(=O)N[C@@H]2COCc2ccccc2)CC1	none
CC(C)Nc1nc(NCCN2CCNC2=O)c2sccc2n1	none
O=C(O)CCCCCN1C(=O)/C(=C/c2cn(-c3ccccc3)nc2-c2cccs2)SC1=S	none
Cc1cc(-c2nnc(SCC(=O)Nc3nccs3)o2)no1	CHRM5 PAM 20
O=C1CCCN1CCCNCC(O)c1ccccc1 (stereo not given)	none
O=C(Nc1ccc(S(=O)(=O)N2CCOCC2)cc1)c1cc(-c2cc(Cl)ccc2O)n[nH]1	M5 antag 29
Cc1c(CN2CCC(CO)(CCOc3ccccc3)CC2)[nH]c2c(Cl)cccc12	M4 antag 29
Cc1nc(SCC(=O)N2CCCC2=O)c2c(C)c(C)sc2n1	none
CC(C)C[C@@H](COCc1ccc([N+](=O)[O-])cc1)N1CCN(C(=O)c2ccc(C(F)(F)F)cc2)CCC1=O	none
COc1ccc(C(=O)NNC(=S)NC(=O)c2ccco2)cc1	none
CC(O)(c1ccccc1)c1nc(-c2ccncc2)cs1 (stereo not given)	none
O=C(NC1CCCCC1)N1CCC(c2nc(-c3ccc(S(=O)(=O)N4CCCC4)cc3)no2)CC1	none
O=C(CSc1nnc(Cn2nnc3ccccc32)o1)N(Cc1ccc(Cl)cc1)c1ccccc1	M5 antag 30
O=C(COC(=O)CNC(=O)c1ccccc1F)NC12CC3CC(CC(C3)C1)C2	none
COc1ccc2nc(S(=O)Cc3ncc(C)c(OC)c3C)[nH]c2c1 (stereo not given)	M4 antag 42
CCOc1ccccc1NC(=O)CSc1nnc(NC(=O)c2ccco2)s1	M4 PAM 21.8
O=C(c1ccc([N+](=O)[O-])cc1)N(Cc1ccc(Cl)cc1)N1C(=O)CCCC1=O	none
CCN(c1ccccc1)S(=O)(=O)c1cccc(C(=O)Nc2cccc(C)n2)c1	none
COc1ccc(C(=O)N/N=C/c2cc(Br)ccc2O)cc1OC	none
CCN(CC)c1ccc(C=C2SC(=S)NC2=O)cc1	M5 antag 35, M5 ag 72
O=S1(=O)N[C@@H](Cc2ccccc2)COc2cc(N3CCN(Cc4ccccc4F)CC3)ccc21	none
Cc1cc(=O)oc2c(C)c(OC(C)C(=O)Nc3ccc(N4CCC(C)CC4)cc3)ccc12 (stereo not given)	CHRM5 PAM 21
CCC1(c2ccc(F)cc2)NC(=O)N(CC(=O)N2c3ccccc3CC2C)C1=O (stereo not given)	M5 ag 29.2
O=C(O)c1cc(S(=O)(=O)N2CCOCC2)c[nH]1	none
COCCCNC(=O)/C=C/[C@H]1O[C@@H](n2cnc3c(NC(=O)c4ccccc4)ncnc32)[C@H](O)[C@@H]1O	M4 PAM 23
CC(C)C[C@H]1CN(CCCC[C@H]2CNC(=O)C(=O)N2Cc2ccccc2)C(=O)C(=O)N1CC1CCCCC1	none
O=C(O)CC1(O)C(=O)N(Cc2ccccc2)c2ccccc21 (stereo not given)	none
c1ccc(-c2noc(-c3cccc4ccccc34)n2)cc1	M4 PAM 16
CCCCOc1ccc(C(=O)Nc2cccc(C)n2)cc1	M4 antag 94
CN(C)/C=C(\C#N)C(=O)N/N=C/c1ccccc1	CHRM5 PAM 18
Cc1ccc(S(=O)(=O)N2CCCC(C(=O)N3CCN(c4ccccc4)CC3)C2)cc1 (stereo not given)	M5 antag 29
NS(=O)(=O)c1ccc(CCNC(=O)c2cc(-c3cccs3)nc3ccccc23)cc1	none
C=CCn1c(SCC(=O)NCCc2ccccc2)nnc1C1CC1	none
O=C(Nc1ccc(S(=O)(=O)N2CCc3ccccc3C2)cc1)C1CCCO1 (stereo not given)	none
COc1cc(OC)c(C(=O)OCC(=O)NCC2CCCCC2)cc1OC	none
CCOC(=O)N1CCN(C(=O)c2cc(OC)cc(OC)c2)CC1	none
CCN(CC)CCOC(=O)C1(c2ccccc2)CCOCC1	none
Oc1ccc(N=C/C=C/c2cccc(Br)c2)cc1-c1nc2ccccc2s1	M4 PAM 31.6
CNc1ccc(Br)cc(C(=O)/C=C/c2ccc(Cl)cc2Cl)c1=O	M4 antag 44.0
CC(C)OCCCNC(=O)C1CCN(S(=O)(=O)N2CCCC2)CC1	none
Cc1ccc(C)c(NC(=O)C(NCC(C)(C)N2CCOCC2)c2ccccc2)c1 (stereo not given)	M4 antag 76
CCOc1ncccc1C(=O)OCc1c(F)cccc1Cl	none
CN(C(=O)Cn1nc(C(=O)O)c2ccccc2c1=O)C1(C#N)CCCCC1	M4 PAM 23
CCC(C#CCN1CCCCC1)(CC)OCCC#N	none
Cc1cc(NC(=O)COc2ccc(F)c(Cl)c2)no1	M4 PAM 19
CC(C)CNC(=S)NNC(=O)CC(C)O (stereo not given)	CHRM5 PAM 18
CCCCCNC(=O)C(CCc1ccccc1)n1c(=O)c(-c2ccccc2)nc2ccccc21 (stereo not given)	M4 antag 31
